NR2E3 ag-1 = activates human NR2E3 receptor; Q9Y5X4; CHO-S Gal4-NCOR/VP16-NR2E3 two-hybrid, luciferase; inhibition of corepressor binding, % at 3.98 µM; actives 0.35% (n = 360,000); AID 602229;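 active = inhibition above the mean of all tested compounds plus 3 SD, cut at about 70% in these data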;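 also: 0% = DMSO with NR2E3 transfected cells and 100% = cells lacking NR2E3 construct; higher means lower luciferase signal from less NR2E3 corepressor binding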
Target sequence (Q9Y5X4 whole entry, looked up, the tested form may be a part): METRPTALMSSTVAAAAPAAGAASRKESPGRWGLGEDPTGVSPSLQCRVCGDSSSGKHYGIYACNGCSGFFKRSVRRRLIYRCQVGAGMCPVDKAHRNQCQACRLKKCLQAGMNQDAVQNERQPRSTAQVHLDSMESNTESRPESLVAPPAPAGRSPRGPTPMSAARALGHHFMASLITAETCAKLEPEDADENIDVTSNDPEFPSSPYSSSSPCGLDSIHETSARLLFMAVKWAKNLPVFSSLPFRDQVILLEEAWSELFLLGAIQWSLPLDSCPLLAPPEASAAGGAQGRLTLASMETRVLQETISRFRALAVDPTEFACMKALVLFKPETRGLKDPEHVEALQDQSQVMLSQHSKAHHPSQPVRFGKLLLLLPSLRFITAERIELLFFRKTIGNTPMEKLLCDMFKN
Rev-erbA mod = modulators of human Rev-erb alpha DNA binding | P20393 | Rev-erbα–FITC-DNA binding, fluorescence polarization, 90 min | activity, % at 10 µM | actives 0.79% (n = 370,000);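 active = activity above about 14%, limit read from the data; passing the limit was not always enough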;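 also: 0% = DMSO wells with 35 nM protein and 100% = DMSO wells with 750 nM protein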
PG9 Ab binder = PG9 antibody binding by small molecule; inhibition, % at 6.7 µM; actives 0.43% (n = 360,000); AID 624416; TR-FRET gp120-PG9 antibody binding; in the data active = inhibition above about 8.5%
NR2E3 ag-2 = NR2E3 (human) agonism | GST-NR2E3/biotin-RetCOR TR-FRET, 1536-well | inhibition of corepressor binding, % at 4.78 µM | actives 0.12% (n = 320,000) | AID 2300;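 active = percent inhibition above the cutoff of mean plus 3 SD of all tested compounds, set per screening campaign, cut at about 20% in these data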;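 also: 0% = DMSO wells and 100% = biotin wells as full block of FRET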
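System: GST-tagged NR2E3 plus biotinylated RetCOR corepressor; Buffer or medium: pH 7.5 Tris-based buffer; Probe or stimulus: RetCOR corepressor, biotinylated, 7 nM; Doses: compound at 4.8 µM, single dose; Schedule: 5 h incubation at 4 °C; Technique: time-resolved FRET; Evaluation: percent inhibition of TR-FRET ratio; Replication: one well per compound, singlicate testing.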
NR2E3 agonist cf = confirmation of human NR2E3 nuclear receptor agonists; shares compounds with NR2E3 ag-2; cell-free NR2E3 corepressor release, TR-FRET, 5 h; activation (reported as inhibition), % at 3.98 µM; actives 39% (n = 360); AID 2379; in the data active = activation above about 20%
PPARg-NCOR2 ctr = counter-screen for NR2E3 agonists: human PPARgamma-NCOR2 interaction agonists; TR-FRET PPARg-NCOR2 coregulator interaction, biochemical; inhibition, % at 3.98 µM; shares compounds with NR2E3 ag-2; actives 45% (n = 360); in the data active = inhibition above about 20%;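 also: 0% = DMSO vehicle and 100% = wells without protein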
Starred values were filed as active, the others as inactive; . = no result shown. This is a sample that favours compounds with a hit; in the whole collection about 1.4% have one here.

SMILES	NR2E3 ag-1	Rev-erbA mod	PG9 Ab binder	NR2E3 ag-2	NR2E3 agonist cf	PPARg-NCOR2 ctr
Cc1ccc(CN2C(=O)C3CCCN3c3ccc(C#N)cc32)cc1 (stereo unspecified)	.	.	.	-2	.	.
CCCCNC(=O)C1(C(=O)c2ccc(OC)cc2)CC(C(=O)OCC)=NO1 (stereo unspecified)	.	-5	.	.	.	.
C=CCn1c(NC(=O)c2ccccc2Cl)c(C#N)c2nc3ccccc3nc21	7	-1	3	38*	8	42*
Cc1ccccc1NC(=O)c1ccccc1NC(=O)Cc1cccc2ccccc12	-12	-5	-1	-1	.	.
COC(=O)C[C@H]1CC[C@H]2[C@H](COc3ccc(NC(=O)c4cccs4)cc3C(=O)N2C)O1	.	-3	.	.	.	.
CCCCCCCCn1c2c(c(=N)c3ccccc31)CCC2	28	0	1	.	.	.
O=C(NCCc1nc2ccccc2n1CCOc1cc(F)ccc1F)C1CCCCC1	.	7	.	.	.	.
CC1=C(C#N)C(c2ccoc2)C(C(=O)OCc2ccccc2)=C(N)S1 (stereo unspecified)	-7	3	1	0	.	.
CN(C(=O)c1ccc(NC(=O)Cc2ccc(NC(=O)C3CCN(C(=O)C4CCCCC4)CC3)cc2)cc1)C1CC1	-15	0	1	20*	0	-7
Cn1nc(-c2ccc(Cl)cc2)nc2c(=O)n(C)c(=O)nc1-2	.	.	.	37*	32*	56*
Oc1ccccc1-c1nc(NCc2ccco2)c2ccccc2n1	-38	0	2	-2	.	.
COC(=O)c1ccc(Nc2cc(C)nc(-c3ccccc3O)n2)cc1	-20	25	45*	1	.	.
COc1ccc(C2=Nn3c(nnc3C3CCCCC3)SC2)cc1	.	-3	.	.	.	.
COc1ccc(NC(=O)CCNS(=O)(=O)c2cc(Br)ccc2Br)cc1S(N)(=O)=O	12	5	-2	23*	-8	-7
Cc1cc(NC(=O)CSc2ccc3nnc(-c4ccc(Cl)cc4)n3n2)no1	-8	-4	0	3	.	.
Oc1ccc(N=Nc2ccc(Br)cc2)c(O)c1	-143	8	-2	0	.	.
Cc1ccc(S(=O)(=O)n2ccc(-c3c(-c4ccccc4)noc3C)n2)cc1	.	4	.	.	.	.
O=C(O)c1ccc2c(c1)C(=O)/C(=C\c1ccco1)C2=O	-25	10	-2	38*	10	26*
O=C(CN1C(=O)COc2ccccc21)N(Cc1cccnc1)Cc1ccccc1F	-35	7	.	31*	-12	-8
N#Cc1c(-c2ccco2)c2c([nH]c1=S)CCCC2	-35	2	6	39*	14	23*
CC(C)N(C(=O)Nc1ccc2nsnc2c1)C(C)C	.	-7	1	38*	-13	-9
O=c1oc2c(O)c(O)cc3c(=O)oc4c(O)c(O)cc1c4c23	-14	-46	.	38*	34*	.
CC1NC(=O)NC1CCCCCC(=O)NCCc1ccccc1 (stereo unspecified)	-9	-7	-3	69*	75*	70*
O=C(NCCc1ccccc1F)C1CCC(=O)N(Cc2ccccc2F)C1 (stereo unspecified)	-57	-2	0	-3	.	.
COc1ccc(CS(=O)(=O)/C(Cl)=C(/Cl)C(=O)Nc2ccc(OC)nc2)cc1	74*	.	.	-3	.	.
SMILES	NR2E3 ag-1	Rev-erbA mod	PG9 Ab binder	NR2E3 ag-2	NR2E3 agonist cf	PPARg-NCOR2 ctr
O=[N+]([O-])c1ccc(Cl)c(CN2CCN(c3ncccn3)CC2)c1	-12	-6	-1	-2	.	.
NC(=NC(=O)/C=C/c1ccccc1Br)N(CC#Cc1ccccc1)CC#Cc1ccccc1	.	-2	.	.	.	.
O=C(OCc1cn(Cc2cccc(F)c2F)nn1)N1CCOCC1	.	1	.	.	.	.
CCCc1c(C)nc2ccccc2c1SCCC#N	-8	2	0	0	.	.
CC(C)(C)NC(=O)Cn1c(=O)c(=O)n(Cc2ccccc2)c2ccc(Cl)cc21	-8	-2	0	-5	.	.
CN1CCN(CC(=O)N/N=C\c2c[nH]c3ccccc23)CC1	.	2	-1	30*	-5	-5
CCCCOC(=O)CSC1=C(C#N)C(c2ccccc2OCC)C(C#N)C(=O)N1 (stereo unspecified)	11	.	.	22*	-6	36*
C[C@@H]1OCN(C)[C@H]2C[C@H]3c4[nH]c5cccc(-c6ccccc6)c5c4CCN3C[C@@H]12	.	1	.	.	.	.
CCCCC1=CC2=C(c3ccco3)C(=O)C(C)(OC(=O)c3ccc(OC)cc3)C(=O)C2=CN1Cc1ccc2c(c1)OCO2 (stereo unspecified)	7	.	.	23*	0	5
COc1ccc(NC(=S)Nc2ccc3nsnc3c2)cc1	-74	-3	-4	29*	-9	-9
CCNC(=S)Nc1nc2c(cc1C(=O)OCC)CCCC2	-15	6	-2	21*	27*	20*
COc1ccc(OC)c(N=Cc2c(O)c3ccccc3oc2=O)c1	-33	-3	-3	5	.	.
COc1ccc(C(=O)C(C)OC(=O)c2cccc(S(=O)(=O)Nc3cc(Cl)c(OC)cc3OC)c2)cc1 (stereo unspecified)	80*	.	.	-6	.	.
COc1cccc2cc(C(=O)C3=C(O)C(=O)N(CCN4CCOCC4)C3c3cccs3)oc12 (stereo unspecified)	5	10	6	24*	21*	18
COc1ccc(S(=O)(=O)N(C)CC(=O)N2CCC(C)CC2)cc1Cl	-11	1	1	22*	-9	-6
NNc1ccc2c(C(F)(F)F)cc(C(F)(F)F)nc2n1	3	0	-2	-1	.	.
CCOC(=O)c1c(-c2ccc(C)cc2)csc1NC(=O)/C(C#N)=C/c1ccc(O)c(OC)c1	-25	4	0	.	.	.
O=C(O)c1ccc2c(c1)[C@@H]1C=CC[C@@H]1[C@H](c1ccccn1)N2	-35	-3	-1	48*	12	9
NS(=O)(=O)c1cc(C(=O)NC2CCSc3ccccc32)ccc1Cl (stereo unspecified)	-12	-15	1	20*	7	-2
CCOc1ccc(NC(=S)Nc2ccc3nsnc3c2)cc1	-29	3	-6	31*	-16	-4
CC(C)OC(=O)CSc1nc(N)c(C#N)c(-c2cccs2)c1C#N	38	11	2	0	.	.
COc1cc(C2C(C(=O)c3cccs3)=C(O)C(=O)N2CCN2CCOCC2)cc(OC)c1OC (stereo unspecified)	-20	2	-1	3	.	.
CC(C)(C)c1ccc(-c2nnc(SCC(=O)Nc3ccc(S(=O)(=O)Nc4nccs4)cc3)n2Cc2ccco2)cc1	.	-3	.	.	.	.
Cc1ccc(C)n1-c1ccc(C(=O)O)cc1	.	.	.	23*	15	-4
CC1Cc2nc(SCC(=O)Nc3nccs3)n(C)c(=O)c2S1 (stereo unspecified)	-13	-3	-1	21*	-4	-7

Compound activity: PubChem, several laboratories
